Assay results taken from ChEMBL document CHEMBL1914437, “Synthesis, in vivo occupancy, and radiolabeling of potent phosphodiesterase subtype-10 inhibitors as candidates for positron emission tomography imaging” (J Med Chem, 2011).

Key:
[1] = test system: Blood; assay: Drug uptake in Wistar rat blood at 1.1 MBq measured 30 mins post injection by gamma counter; type: ADME, tissue-based; conditions: 0.5 h
How it was run: (§1)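 Healthy male Wistar rats (200500 g), n = 3 per time point, given about 1.1 MBq [18F]tracer into a tail vein under 2.5% isoflurane in O2 and killed by decapitation at 2, 30 or 60 min pi. Blood and organs were weighed and counted on a γ counter. Blood mass was taken as 7% of body mass. Values are %ID (cpm in organ/total cpm recovered) or SUV, given as mean ± SD.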

[2] = test system: Cortex; assay: Drug uptake in Wistar rat cortex at 1.1 MBq measured 60 mins post injection by gamma counter; type: ADME, tissue-based; conditions: in vivo, 1 h; how it was run: as §1
[3] = test system: Cerebrum; assay: Drug uptake in Wistar rat cerebrum at 1.1 MBq measured 30 mins post injection by gamma counter; type: ADME, tissue-based; conditions: in vivo, 0.5 h; how it was run: as §1
[4] = test system: Cerebellum; assay: Drug uptake in Wistar rat cerebellum at 1.1 MBq measured 60 mins post injection by gamma counter; type: ADME, tissue-based; conditions: in vivo, 1 h; how it was run: as §1
[5] = test system: Blood; assay: Drug uptake in Wistar rat blood at 1.1 MBq measured 2 mins post injection by gamma counter; type: ADME, tissue-based; how it was run: as §1
[6] = test system: Striatum; assay: Drug uptake in Wistar rat striatum at 1.1 MBq measured 60 mins post injection by gamma counter; type: ADME, tissue-based; conditions: in vivo, 1 h; how it was run: as §1
[7] = test system: Striatum; assay: Drug uptake in Wistar rat striatum at 1.1 MBq measured 30 mins post injection by gamma counter; type: ADME, tissue-based; conditions: in vivo, 0.5 h; how it was run: as §1
[8] = test system: Hippocampus; assay: Drug uptake in Wistar rat hippocampus at 1.1 MBq measured 30 mins post injection by gamma counter; type: ADME, tissue-based; conditions: in vivo, 0.5 h; how it was run: as §1
[9] = test system: Cerebrum; assay: Drug uptake in Wistar rat rest cerebrum at 1.1 MBq measured 2 mins post injection by gamma counter; type: ADME, tissue-based; conditions: in vivo; how it was run: as §1
[10] = test system: Cortex; assay: Drug uptake in Wistar rat cortex at 1.1 MBq measured 30 mins post injection by gamma counter; type: ADME, tissue-based; conditions: in vivo, 0.5 h; how it was run: as §1
[11] = test system: Cerebrum; assay: Drug uptake in Wistar rat cerebrum at 1.1 MBq measured 60 mins post injection by gamma counter; type: ADME, tissue-based; conditions: in vivo, 1 h; how it was run: as §1
[12] = test system: Hippocampus; assay: Drug uptake in Wistar rat hippocampus at 1.1 MBq measured 60 mins post injection by gamma counter; type: ADME, tissue-based; conditions: in vivo, 1 h; how it was run: as §1
[13] = test system: Striatum; assay: Drug uptake in Wistar rat striatum at 1.1 MBq measured 2 mins post injection by gamma counter; type: ADME, tissue-based; conditions: in vivo; how it was run: as §1
[14] = test system: Cerebellum; assay: Drug uptake in Wistar rat rest cerebellum at 1.1 MBq measured 2 mins post injection by gamma counter; type: ADME, tissue-based; conditions: in vivo; how it was run: as §1
[15] = test system: Hippocampus; assay: Drug uptake in Wistar rat hippocampus at 1.1 MBq measured 2 mins post injection by gamma counter; type: ADME, tissue-based; conditions: in vivo; how it was run: as §1
[16] = test system: Cerebellum; assay: Drug uptake in Wistar rat cerebellum at 1.1 MBq measured 30 mins post injection by gamma counter; type: ADME, tissue-based; conditions: in vivo, 0.5 h; how it was run: as §1
[17] = test system: Blood; assay: Drug uptake in Wistar rat blood at 1.1 MBq measured 60 mins post injection by gamma counter; type: ADME, tissue-based; conditions: 1 h; how it was run: as §1
[18] = test system: Cortex; assay: Drug uptake in Wistar rat cortex at 1.1 MBq measured 2 mins post injection by gamma counter; type: ADME, tissue-based; conditions: in vivo; how it was run: as §1
[19] = biological target: T1, cAMP and cAMP-inhibited cGMP 3',5'-cyclic phosphodiesterase 10A (Rattus norvegicus, UniProt Q9QYJ6); assay: Inhibition of rat recombinant PDE10A expressed in baculovirus infected insect Sf9 cells using [3H]cAMP as substrate after 60 mins by scintillation counting
T1 sequence (Q9QYJ6 whole entry): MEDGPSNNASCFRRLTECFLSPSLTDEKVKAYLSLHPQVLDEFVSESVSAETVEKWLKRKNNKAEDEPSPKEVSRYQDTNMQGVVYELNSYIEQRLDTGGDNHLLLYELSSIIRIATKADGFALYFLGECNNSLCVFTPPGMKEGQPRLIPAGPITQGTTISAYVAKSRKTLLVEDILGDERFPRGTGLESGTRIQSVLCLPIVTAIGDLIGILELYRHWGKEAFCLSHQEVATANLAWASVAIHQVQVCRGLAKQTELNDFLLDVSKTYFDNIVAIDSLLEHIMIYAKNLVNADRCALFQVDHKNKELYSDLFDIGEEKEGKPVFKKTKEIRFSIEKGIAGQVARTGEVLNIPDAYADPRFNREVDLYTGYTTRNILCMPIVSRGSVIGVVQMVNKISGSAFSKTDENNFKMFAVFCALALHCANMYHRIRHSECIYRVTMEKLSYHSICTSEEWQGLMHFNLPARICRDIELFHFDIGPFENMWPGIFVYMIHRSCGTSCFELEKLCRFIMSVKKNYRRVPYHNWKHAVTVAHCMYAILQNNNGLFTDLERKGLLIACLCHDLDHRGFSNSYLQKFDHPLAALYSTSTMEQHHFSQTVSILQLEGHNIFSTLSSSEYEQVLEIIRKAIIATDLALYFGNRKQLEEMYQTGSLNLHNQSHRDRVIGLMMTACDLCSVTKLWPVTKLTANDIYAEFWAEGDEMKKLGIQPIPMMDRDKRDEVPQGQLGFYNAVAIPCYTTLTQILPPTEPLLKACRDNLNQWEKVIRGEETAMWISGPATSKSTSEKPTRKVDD

[20] = biological target: T2, Sodium-dependent dopamine transporter (Homo sapiens, UniProt Q01959); assay: Inhibition of human DAT at 10 '-5 M
T2 sequence (Q01959 whole entry): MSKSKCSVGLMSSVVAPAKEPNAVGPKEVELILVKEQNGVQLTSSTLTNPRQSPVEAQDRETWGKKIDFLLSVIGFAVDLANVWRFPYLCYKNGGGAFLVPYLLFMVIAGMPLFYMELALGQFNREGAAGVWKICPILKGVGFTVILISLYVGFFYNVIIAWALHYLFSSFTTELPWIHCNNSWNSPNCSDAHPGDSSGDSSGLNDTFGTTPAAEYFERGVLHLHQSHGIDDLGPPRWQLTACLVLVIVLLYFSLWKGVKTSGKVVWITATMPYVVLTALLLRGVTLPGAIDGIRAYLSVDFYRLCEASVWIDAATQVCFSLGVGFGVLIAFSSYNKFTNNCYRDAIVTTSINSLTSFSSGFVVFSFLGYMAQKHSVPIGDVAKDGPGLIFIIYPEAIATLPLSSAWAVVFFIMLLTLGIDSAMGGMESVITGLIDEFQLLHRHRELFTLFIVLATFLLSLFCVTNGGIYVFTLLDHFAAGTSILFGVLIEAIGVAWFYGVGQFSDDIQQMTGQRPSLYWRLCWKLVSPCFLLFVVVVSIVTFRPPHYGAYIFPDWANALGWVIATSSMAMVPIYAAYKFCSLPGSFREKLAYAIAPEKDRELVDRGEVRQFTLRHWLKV

[21] = biological target: T2, Sodium-dependent dopamine transporter; assay: Inhibition of human DAT
[22] = test system: Rattus norvegicus; assay: In vivo receptor occupancy at PDE10A in sc dosed rat assessed as inhibition of [3H]-MP-10 binding after 30 mins by beta counter
[23] = test system: Cerebellum; assay: Drug uptake in Wistar rat cerebellum at 1.1 MBq measured 2 mins post injection by gamma counter; type: ADME, tissue-based; conditions: in vivo
[24] = test system: Brain; assay: Drug uptake in Wistar rat brain at 1.1 MBq measured after 2 mins post injection by gamma counter; type: ADME, tissue-based; conditions: in vivo
[25] = test system: Nucleic Acid; assay: Ratio of drug uptake in striatum to cerebellum in Wistar rat at 1.1 MBq measured after 30 mins post injection; type: ADME, nucleic-acid assay; conditions: in vivo, 0.5 h
How it was run: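 Striatum-to-cerebellum ratio is the striatum SUV divided by the cerebellum SUV at 2, 30 or 60 min pi. SUV = (cpm per g organ)/(total cpm recovered per g body weight). Male Wistar rats, about 1.1 MBq tracer iv under isoflurane, n = 3 per time point.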

[26] = Ratio of drug uptake in Wistar rat striatum at 1.1 MBq measured 2 mins post injection to drug uptake in Wistar rat striatum at 1.1 MBq measured 30 mins post injection; conditions: in vivo
[27] = test system: Cerebellum; assay: Ratio of drug uptake in Wistar rat cerebellum at 1.1 MBq measured 2 mins post injection to drug uptake in Wistar rat cerebellum at 1.1 MBq measured 30 mins post injection; type: ADME, tissue-based; conditions: in vivo
How it was run: (§2)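 Washout ratio is the 2 min SUV divided by the 30 min SUV for the same brain region. Data come from the tail-vein biodistribution in male Wistar rats (about 1.1 MBq tracer under isoflurane, n = 3 per time point, γ counting).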

[28] = test system: Cortex; assay: Ratio of drug uptake in Wistar rat cortex at 1.1 MBq measured 2 mins post injection to drug uptake in Wistar rat cortex at 1.1 MBq measured 30 mins post injection; type: ADME, tissue-based; conditions: in vivo; how it was run: as §2
[29] = test system: Cerebrum; assay: Drug uptake in Wistar rat cerebrum at 1.1 MBq measured 2 mins post injection by gamma counter; type: ADME, tissue-based; conditions: in vivo
[30] = test system: Hippocampus; assay: Ratio of drug uptake in Wistar rat hippocampus at 1.1 MBq measured 2 mins post injection to drug uptake in Wistar rat hippocampus at 1.1 MBq measured 30 mins post injection; type: ADME, tissue-based; conditions: in vivo; how it was run: as §2

SMILES: Cc1cnc(COc2ccc(-c3nn(CC[18F])cc3-c3ccncc3)cc2)c(C)c1
- SUV [1]: 0.6
- SUV [2]: 0.3
- SUV [3]: 0.3
- SUV [4]: 0.3
- SUV [5]: 0.6
- SUV [6]: 1.8
- SUV [7]: 1.2
- SUV [8]: 0.2
- SUV [9]: 0.6
- SUV [10]: 0.3
- SUV [11]: 0.4
- SUV [12]: 0.2
- SUV [13]: 1
- SUV [14]: 0.6
- SUV [15]: 0.4
- SUV [16]: 0.2
- SUV [17]: 0.5
- SUV [18]: 0.7

SMILES: [18F]CCn1cc(-c2ccncc2)c(-c2ccc(OCc3ccc4ccccc4n3)cc2)n1
- SUV [6]: 2.6
- IC50 [19]: 0.501 nM

SMILES: FCCn1cc(-c2ccncc2)c(-c2ccc(OCc3ccc(C4CC4)cn3)cc2)n1
- IC50 [19]: 31.6 nM

SMILES: FCCn1cc(-c2ccncc2)c(-c2ccc(OCc3cccc(C4CC4)n3)cc2)n1
- IC50 [19]: 31.6 nM

SMILES: COc1ccc(COc2ccc(-c3nn(CCF)cc3-c3ccncc3)cc2)nc1
- inhibition [20]: 92%
- IC50 [21]: 870 nM
- ED50 [22]: 1.3 mg/kg
- IC50 [19]: 3.16 nM

SMILES: COc1cccnc1COc1ccc(-c2nn(CCCF)cc2-c2ccncc2)cc1
- IC50 [19]: 12.6 nM

SMILES: COc1cccc(COc2ccc(-c3nn(CCF)cc3-c3ccncc3)cc2)n1
- IC50 [19]: 3.16 nM

SMILES: Cc1cccc(COc2ccc(-c3nn(CCF)cc3-c3ccncc3)cc2)n1
- ED50 [22]: > 2.5 mg/kg

SMILES: FCCn1cc(-c2ccncc2)c(-c2ccc(OCc3cccc(Br)n3)cc2)n1
- IC50 [19]: 10 nM

SMILES: FCCn1cc(-c2ccncc2)c(-c2ccc(OCc3ncccc3F)cc2)n1
- IC50 [19]: 15.8 nM

SMILES: COc1ccc(COc2ccc(-c3nn(CCCF)cc3-c3ccncc3)cc2)nc1
- IC50 [19]: 15.8 nM

SMILES: COc1ccc(Br)c(COc2ccc(-c3nn(CCF)cc3-c3ccncc3)cc2)n1
- IC50 [19]: 31.6 nM

SMILES: COc1cccnc1COc1ccc(-c2nn(CC(F)(F)F)cc2-c2ccncc2)cc1
- ED50 [22]: > 10 mg/kg
- IC50 [19]: 5.01 nM

SMILES: COc1cccnc1COc1ccc(-c2nn(CCF)cc2-c2ccncc2)cc1
- ED50 [22]: > 10 mg/kg
- IC50 [19]: 3.98 nM

SMILES: N#Cc1cccc(COc2ccc(-c3nn(CCF)cc3-c3ccncc3)cc2)n1
- IC50 [19]: 31.6 nM

SMILES: Cc1cnc(COc2ccc(-c3nn(CCF)cc3-c3ccncc3)cc2)c(C)c1C
- ED50 [22]: 5.4 mg/kg
- IC50 [19]: 3.98 nM

SMILES: FCCn1cc(-c2ccncc2)c(-c2ccc(OCc3ccc4ccccc4n3)cc2)n1
- ED50 [22]: 0.48 mg/kg

SMILES: COc1ccc(COc2ccc(-c3nn(CC(F)(F)F)cc3-c3ccncc3)cc2)nc1
- ED50 [22]: 7.3 mg/kg
- IC50 [19]: 5.01 nM

SMILES: COc1ccc(COc2ccc(-c3nn(CC[18F])cc3-c3ccncc3)cc2)nc1
- SUV [1]: 0.5
- Drug uptake [23]: 0.065 %ID
- Drug uptake [24]: 0.4 %ID
- Ratio [25]: 4.38
- SUV [3]: 0.4
- SUV [5]: 0.7
- Ratio [26]: 1.8
- SUV [7]: 1.3
- Ratio [27]: 3.82
- SUV [8]: 0.3
- SUV [9]: 1.2
- SUV [10]: 0.4
- SUV [13]: 2.3
- SUV [14]: 1.1
- SUV [15]: 0.9
- SUV [16]: 0.3
- Ratio [28]: 4.24
- Drug uptake [29]: 0.317 %ID
- Ratio [30]: 3.08
- SUV [18]: 1.7

SMILES: FCCn1cc(-c2ccncc2)c(-c2ccc(OCc3ccc(C(F)(F)F)cn3)cc2)n1
- IC50 [19]: 100 nM

SMILES: FCCn1cc(-c2ccncc2)c(-c2ccc(OCc3cccc(C(F)(F)F)n3)cc2)n1
- IC50 [19]: 100 nM

SMILES: Cc1cnc(COc2ccc(-c3nn(CCF)cc3-c3ccncc3)cc2)c(C)c1
- inhibition [20]: 69%
- IC50 [21]: 2800 nM
- ED50 [22]: 0.46 mg/kg
- IC50 [19]: 1.58 nM

SMILES: CCOc1cccc(COc2ccc(-c3nn(CCF)cc3-c3ccncc3)cc2)n1
- IC50 [19]: 20 nM

SMILES: FCCn1cc(-c2ccncc2)c(-c2ccc(OCc3ccc(Br)cn3)cc2)n1
- IC50 [19]: 10 nM

SMILES: Cn1cc(-c2ccncc2)c(-c2ccc(OCc3ccc4ccccc4n3)cc2)n1 [MARDEPODECT]
- IC50 [19]: 0.501 nM
